Assay results from ChEMBL document CHEMBL4138318, “Discovery of 5-Cyano-6-phenylpyrimidin Derivatives Containing an Acylurea Moiety as Orally Bioavailable Reversal Agents against P-Glycoprotein-Mediated Mutidrug Resistance” (J Med Chem, 2018).
Calls of active or inactive are those of the source. The rule behind the calls is not given here.

Key:
[1] = molecular target: T1, ATP-dependent translocase ABCB1 (Homo sapiens, UniProt P08183); assay: Inhibition of ABCB1 in human SW620/AD300 cells assessed as potentiation of paclitaxel-induced cytotoxicity by measuring fold reduction in paclitaxel IC50 at 1 uM after 72 hrs by MTT assay; format: cell-based
T1 sequence (P08183 whole entry): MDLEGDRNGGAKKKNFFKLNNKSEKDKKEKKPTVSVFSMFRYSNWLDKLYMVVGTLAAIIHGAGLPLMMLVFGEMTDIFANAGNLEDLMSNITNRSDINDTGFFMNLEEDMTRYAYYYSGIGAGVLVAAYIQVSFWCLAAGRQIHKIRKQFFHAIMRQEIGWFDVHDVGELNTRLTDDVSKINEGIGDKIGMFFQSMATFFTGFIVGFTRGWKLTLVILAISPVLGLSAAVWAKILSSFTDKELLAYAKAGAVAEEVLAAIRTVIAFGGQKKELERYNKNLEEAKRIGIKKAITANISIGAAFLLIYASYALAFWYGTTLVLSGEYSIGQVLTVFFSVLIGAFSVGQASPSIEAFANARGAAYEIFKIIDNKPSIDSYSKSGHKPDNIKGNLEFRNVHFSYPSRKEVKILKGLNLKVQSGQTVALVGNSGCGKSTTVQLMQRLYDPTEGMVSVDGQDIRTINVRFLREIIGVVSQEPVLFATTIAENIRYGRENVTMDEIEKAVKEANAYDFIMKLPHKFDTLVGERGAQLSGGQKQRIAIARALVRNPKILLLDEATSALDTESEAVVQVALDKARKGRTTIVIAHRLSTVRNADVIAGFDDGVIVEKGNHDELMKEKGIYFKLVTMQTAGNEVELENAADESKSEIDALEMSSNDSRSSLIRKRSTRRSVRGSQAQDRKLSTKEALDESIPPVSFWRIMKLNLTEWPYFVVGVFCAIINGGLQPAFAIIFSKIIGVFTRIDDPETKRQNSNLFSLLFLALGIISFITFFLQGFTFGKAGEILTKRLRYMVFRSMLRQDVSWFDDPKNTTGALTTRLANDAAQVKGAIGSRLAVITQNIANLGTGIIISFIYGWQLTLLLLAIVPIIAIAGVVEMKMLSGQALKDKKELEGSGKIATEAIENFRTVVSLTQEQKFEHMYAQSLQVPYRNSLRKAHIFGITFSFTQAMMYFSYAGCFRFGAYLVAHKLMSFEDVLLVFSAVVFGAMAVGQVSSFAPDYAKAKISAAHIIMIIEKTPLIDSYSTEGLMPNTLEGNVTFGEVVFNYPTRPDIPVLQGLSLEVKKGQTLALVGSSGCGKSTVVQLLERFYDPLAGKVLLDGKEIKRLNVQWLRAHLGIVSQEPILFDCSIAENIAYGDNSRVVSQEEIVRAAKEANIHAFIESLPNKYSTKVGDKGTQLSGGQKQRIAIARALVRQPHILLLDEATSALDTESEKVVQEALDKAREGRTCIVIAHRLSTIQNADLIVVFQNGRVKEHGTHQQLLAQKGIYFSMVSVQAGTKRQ
Method in brief: (§1)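 SW620/AD300 cells (~5×10^3/well) treated with graded paclitaxel with or without modulator (2 µM, or 0.5-2 µM in dose series; 0.1% DMSO solvent control) for 72 h; MTT (5 mg/mL stock) added 4 h, absorbance 490 nm. IC50 as mean ± SD of three independent runs; reversal fold = paclitaxel IC50 without/with modulator.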

[2] = molecular target: T1, ATP-dependent translocase ABCB1; assay: Inhibition of ABCB1 in human SW620/AD300 cells assessed as potentiation of paclitaxel-induced cytotoxicity by measuring fold reduction in paclitaxel IC50 at 2 uM after 72 hrs by MTT assay relative to paclitaxel alone; format: cell-based; method in brief: as §1
[3] = molecular target: T1, ATP-dependent translocase ABCB1; assay: Inhibition of ABCB1 in human SW620/AD300 cells assessed as intracellular accumulation of [3H]-paclitaxel up to 4 uM preincubated for 4 hrs followed by [3H]-paclitaxel addition measured after 2 hrs by liquid scintillation counting method; format: cell-based
Method in brief: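 Cells pre-exposed with or without compound at various concentrations 4 h at 37°C, then 0.1 µM [3H]-paclitaxel added for 2 h in continued presence of treatment; washed three times in cold PBS, lysed, radioactivity counted by liquid scintillation. Mean ± SD of three independent assays.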

[4] = molecular target: Multidrug resistance-associated protein 1 (Homo sapiens, UniProt P33527); assay: Binding affinity at ABCC1 in human SW620/AD300 cells assessed as thermal stabilization preincubated for 30 mins followed by incubation 40 to 61 degC for 3 mins by CETSA; format: cell-based; details: 0.05 h
Chain of Multidrug resistance-associated protein 1 (P33527 whole entry): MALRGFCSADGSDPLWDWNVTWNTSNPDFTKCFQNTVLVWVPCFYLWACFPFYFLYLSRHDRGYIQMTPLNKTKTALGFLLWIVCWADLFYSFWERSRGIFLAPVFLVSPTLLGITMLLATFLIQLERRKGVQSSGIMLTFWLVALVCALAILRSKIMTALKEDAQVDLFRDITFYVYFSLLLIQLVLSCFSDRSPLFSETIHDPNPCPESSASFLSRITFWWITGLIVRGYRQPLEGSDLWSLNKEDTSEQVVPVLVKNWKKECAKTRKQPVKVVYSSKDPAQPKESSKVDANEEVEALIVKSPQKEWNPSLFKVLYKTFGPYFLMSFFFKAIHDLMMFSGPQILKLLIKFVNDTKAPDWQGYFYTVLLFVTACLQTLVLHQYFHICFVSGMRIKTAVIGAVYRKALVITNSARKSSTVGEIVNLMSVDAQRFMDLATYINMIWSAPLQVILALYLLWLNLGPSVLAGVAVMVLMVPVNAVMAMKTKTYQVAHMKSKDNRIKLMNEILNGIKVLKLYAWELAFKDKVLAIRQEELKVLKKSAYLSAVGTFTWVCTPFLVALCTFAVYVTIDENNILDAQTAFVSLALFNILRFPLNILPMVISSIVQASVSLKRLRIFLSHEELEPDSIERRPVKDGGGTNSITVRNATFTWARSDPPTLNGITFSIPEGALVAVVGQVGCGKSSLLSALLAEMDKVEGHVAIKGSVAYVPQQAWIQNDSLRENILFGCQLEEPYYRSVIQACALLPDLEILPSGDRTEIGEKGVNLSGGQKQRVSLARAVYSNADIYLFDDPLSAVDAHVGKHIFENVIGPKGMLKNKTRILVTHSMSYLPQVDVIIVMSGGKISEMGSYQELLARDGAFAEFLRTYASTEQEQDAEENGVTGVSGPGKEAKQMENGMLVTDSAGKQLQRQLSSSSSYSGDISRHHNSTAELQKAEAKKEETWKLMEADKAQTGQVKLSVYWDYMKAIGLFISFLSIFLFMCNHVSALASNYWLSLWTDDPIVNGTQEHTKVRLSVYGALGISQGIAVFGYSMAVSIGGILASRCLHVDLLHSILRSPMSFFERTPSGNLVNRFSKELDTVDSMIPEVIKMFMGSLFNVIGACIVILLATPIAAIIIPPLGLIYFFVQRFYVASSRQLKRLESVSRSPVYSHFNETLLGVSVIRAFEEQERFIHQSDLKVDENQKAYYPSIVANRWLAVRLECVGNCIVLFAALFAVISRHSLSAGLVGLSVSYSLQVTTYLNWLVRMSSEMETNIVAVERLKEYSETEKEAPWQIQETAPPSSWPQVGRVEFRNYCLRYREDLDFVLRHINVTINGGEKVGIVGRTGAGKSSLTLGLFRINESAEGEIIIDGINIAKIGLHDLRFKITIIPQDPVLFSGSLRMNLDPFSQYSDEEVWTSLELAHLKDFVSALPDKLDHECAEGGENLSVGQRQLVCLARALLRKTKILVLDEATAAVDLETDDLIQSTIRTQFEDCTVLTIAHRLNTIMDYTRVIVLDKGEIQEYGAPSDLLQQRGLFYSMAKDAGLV
Method in brief: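 SW620/AD300 cells lysed by three liquid-nitrogen freeze-thaw cycles; ultracentrifuged supernatant split into compound-treated and solvent-control portions, incubated 30 min at 37℃, aliquoted and heated 3 min at 40, 43, 46, 49, 52, 55, 58 or 61℃; remaining ABCB1 or ABCC1 detected by western blotting.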

[5] = molecular target: T1, ATP-dependent translocase ABCB1; assay: Inhibition of ABCB1 in human SW620/AD300 cells assessed as decrease in rhodamine 123 efflux preincubated for 4 hrs followed by 30 mins incubation in Rho-123 containing medium and subsequent incubation in Rho-123 free medium up to 120 mins by flow cytometry; format: cell-based
Method in brief: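 Cells loaded with rhodamine 123 as in the accumulation assay (4 h compound pre-exposure, 1 µg/mL dye 30 min, 37℃), then kept in dye-free medium with or without reversal agent for 30, 60, 90 or 120 min at 37℃; intracellular fluorescence read by flow cytometry at 488/530 nm. Three independent experiments.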

[6] = Cytotoxicity against human SW620 cells assessed as survival at 2 uM after 72 hrs by MTT assay relative to control; format: cell-based, SW-620; details: read-out: Survival
[7] = molecular target: T1, ATP-dependent translocase ABCB1; assay: Stimulation of human ABCB1 ATPase activity expressed in high-five insect cell membrane vesicles by colorimetric analysis
Method in brief: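 Vanadate-sensitive ABCB1 ATPase activity in High Five insect cell membrane vesicles, measured with a commercial ATPase kit under a modified protocol; compound tested across 0-40 µM; maximal fold stimulation and concentration giving 50% stimulation derived.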

[8] = molecular target: T1, ATP-dependent translocase ABCB1; assay: Inhibition of ABCB1 in human KB-C2 cells assessed as potentiation of vincristine-induced cytotoxicity by measuring fold reduction in vincristine IC50 at 1 uM preincubated for 4 hrs followed by vincristine addition measured after 72 hrs by MTT assay; format: cell-based
[9] = molecular target: T1, ATP-dependent translocase ABCB1; assay: Inhibition of ABCB1 in human SW620/AD300 cells assessed as accumulation of rhodamine 123 preincubated for 4 hrs followed by rhodamine 123 addition measured after 30 mins by flow cytometry; format: cell-based; details: 0.5 h
[10] = molecular target: T1, ATP-dependent translocase ABCB1; assay: Inhibition of ABCB1 in human SW620/AD300 cells assessed as potentiation of paclitaxel-induced cytotoxicity after 72 hrs by MTT assay; format: cell-based; method in brief: as §1
Cytochrome P450 3A4 = Cytochrome P450 3A4 (Homo sapiens, UniProt P08684); assay: Inhibition of recombinant human CYP3A4 in presence of NADPH generating system by fluorescence assay; format: ADME
Chain of Cytochrome P450 3A4 (P08684 whole entry): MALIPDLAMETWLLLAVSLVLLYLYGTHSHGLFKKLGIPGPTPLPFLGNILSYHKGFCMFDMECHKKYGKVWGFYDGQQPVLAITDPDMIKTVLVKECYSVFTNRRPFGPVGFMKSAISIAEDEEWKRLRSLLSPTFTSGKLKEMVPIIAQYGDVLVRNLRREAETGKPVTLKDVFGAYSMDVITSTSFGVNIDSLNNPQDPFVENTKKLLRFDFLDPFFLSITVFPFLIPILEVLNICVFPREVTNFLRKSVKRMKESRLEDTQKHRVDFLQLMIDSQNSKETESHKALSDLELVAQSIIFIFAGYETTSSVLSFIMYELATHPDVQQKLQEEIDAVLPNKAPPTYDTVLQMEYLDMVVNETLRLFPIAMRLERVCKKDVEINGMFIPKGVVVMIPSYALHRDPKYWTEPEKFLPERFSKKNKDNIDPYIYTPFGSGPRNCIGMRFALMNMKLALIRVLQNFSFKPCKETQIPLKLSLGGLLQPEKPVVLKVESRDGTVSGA

Mus musculus = assay: Toxicity in nude BALB/c mouse xenografted with ABCB1 overexpressing human SW620/AD300 cells assessed as change in body weight at 20 mg/kg/day, po cotreated with 5 mg/kg, ip paclitaxel measured after 21 days; format: organism-based; details: in vivo, 504 h
Method in brief: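 Female BALB/c nude mice (18-20 g, 5-6 weeks) bearing SW620/AD300 xenografts; grouping once tumours reached 100 mm3: saline vehicle […] ip, paclitaxel 5 mg/kg every 3 days ip, test agent 20 mg/kg/day orally, or the combination. Body weight and tumour volume recorded every 2 days over 21 days; tumours excised and weighed at end.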

SW620/AD300 = assay: Effect on subcellular localization of ABCB1 in human SW620/AD300 cells at 2 uM after 48 hrs by Hoechst 33258 staining-based immunofluorescence assay; format: functional, cell-based
Method in brief: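 About 1×10^4 cells on coverslips incubated with compound 48 h, fixed in 4% paraformaldehyde ≥20 min, blocked 2 h in PBS with 5% BSA, anti-ABCB1 primary overnight at 4℃, Alexa Fluor 488 anti-goat secondary 2 h, nuclei stained with Hoechst 33258 20 min; imaged by laser scanning confocal microscopy.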

[11] = Cytotoxicity against human SW620/AD300 cells assessed as survival at 2 uM after 72 hrs by MTT assay relative to control; format: cell-based; details: read-out: Survival
SW-620 = assay: Increase in rhodamine 123 accumulation in human SW620 cells up to 4 uM preincubated for 4 hrs followed by rhodamine 123 addition measured after 30 mins by flow cytometry; format: functional, cell-based
[12] = molecular target: T1, ATP-dependent translocase ABCB1; assay: Inhibition of ABCB1 in human SW620/AD300 cells assessed as intracellular accumulation of paclitaxel up to 4 uM treated at 2 hrs post paclitaxel treatment for 30 mins in paclitaxel free medium by HPLC analysis; format: cell-based; details: 0.5 h
Method in brief: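 Equal numbers of SW620/AD300 cells loaded with 6 µg/mL paclitaxel 2 h, then held in paclitaxel-free medium with or without compound 30 min at 37℃; cells harvested, disrupted by ultrasound, extracted with ethyl acetate and paclitaxel quantified by HPLC.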

[13] = molecular target: T1, ATP-dependent translocase ABCB1; assay: Inhibition of ABCB1 in human SW620/AD300 cells assessed as potentiation of paclitaxel-induced cytotoxicity by measuring fold reduction in paclitaxel IC50 at 0.5 uM after 72 hrs by MTT assay; format: cell-based; method in brief: as §1
[14] = molecular target: T1, ATP-dependent translocase ABCB1; assay: Inhibition of ABCB1 in human SW620/AD300 cells assessed as reduction in [3H]-paclitaxel efflux preincubated for 4 hrs followed by [3H]-paclitaxel addition for 2 hrs measured after 120 mins by liquid scintillation counting method; format: cell-based
Method in brief: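 After 2 h loading with 0.1 µM [3H]-paclitaxel (following 4 h compound pre-exposure), SW620 or SW620/AD300 cells moved to label-free medium for a 2 h efflux phase; samples taken at 0, 30, 60 and 120 min and radioactivity counted by liquid scintillation. Three independent assays, mean ± SD.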

[15] = molecular target: T1, ATP-dependent translocase ABCB1; assay: Inhibition of ABCB1 (unknown origin) expressed in HEK293 cells assessed as potentiation of vincristine-induced cytotoxicity by measuring fold reduction in vincristine IC50 at 1 uM preincubated for 4 hrs followed by vincristine addition measured after 72 hrs by MTT assay; format: cell-based

What does the source list for `COc1cc(-c2nc(SCC(=O)NC(=O)Nc3ccccn3)nc(Nc3cccc(Cl)c3)c2C#N)cc(OC)c1OC`?
fold change (FC) [1]: 135.03; fold change (FC) [2]: 837.2; inhibition (INH) [3]: Active; Activity [4]: Not Active; inhibition (INH) [5]: Dose-dependent effect; viability at 72 h, 2 µM [6]: > 90%; fold change (FC) [7]: 4.56; fold change (FC) [8]: 3.85; inhibition (INH) [9]: Dose-dependent effect; inhibition (INH) [10]: Dose-dependent effect; IC50 (Cytochrome P450 3A4): 17.2 µM; Activity (Mus musculus): Non-Toxic; Activity (SW620/AD300): inactive; viability at 72 h, 2 µM [11]: > 90%; Activity (SW-620): inactive; inhibition (INH) [12]: Active; fold change (FC) [13]: 72.17; inhibition (INH) [14]: Dose-dependent effect; fold change (FC) [15]: 9.75
